Bioassay records: PubChem, several laboratories
rCAG binder: r(CAG) repeat RNA binding; inhibition, % at 3 µM; TO-PRO-1 dye displacement fluorescence; 370,000 tested, 1.3% active;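 active means inhibition above the plate cutoff, the mean of all test compounds on that plate plus 3 SD, cut at about 35% in these data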;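 further: 0% = DMSO alone and 100% = 100 µM mitoxantrone as full dye displacement; higher means more dye released from RNA so lower well fluorescence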
core dimer inh: blocks dimerization of HCV core protein. 300,000 tested, 0.33% active. AID 1899. inhibition, % at 5 µM. TR-FRET GST/Flag-core106 dimerization, 1536-well;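 active means inhibition above the mean of all tested compounds plus 3 SD, set per screening campaign, cut at about 45% in these data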
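System – GST-tagged and Flag-tagged HCV core protein residues 1-106 · Repeats – one well for each compound · Technique – TR-FRET 671 and 617 nm emission · Doses – one concentration, 5 µM, in 0.5% DMSO · Times – 4 h, 22.5 °C incubation · Also added – Eu donor and XL665 acceptor anti-tag antibodies · Measure – percent inhibition of core106 dimerization signal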
ABHD5-PLIN5 inh: ABHD5-PLIN5 protein interaction inhibition; AID 602281; 360,000 tested, 0.78% active; Split G. princeps luciferase complementation, luminescence, 4 h; inhibition, % at 4 µM;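 active means inhibition above the mean inhibition across every tested compound plus 3 SD, cut at about 22% in these data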;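 further: 0% = DMSO only wells and the 100% control is not disclosed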
Target sequence (Q00G26 whole entry, looked up): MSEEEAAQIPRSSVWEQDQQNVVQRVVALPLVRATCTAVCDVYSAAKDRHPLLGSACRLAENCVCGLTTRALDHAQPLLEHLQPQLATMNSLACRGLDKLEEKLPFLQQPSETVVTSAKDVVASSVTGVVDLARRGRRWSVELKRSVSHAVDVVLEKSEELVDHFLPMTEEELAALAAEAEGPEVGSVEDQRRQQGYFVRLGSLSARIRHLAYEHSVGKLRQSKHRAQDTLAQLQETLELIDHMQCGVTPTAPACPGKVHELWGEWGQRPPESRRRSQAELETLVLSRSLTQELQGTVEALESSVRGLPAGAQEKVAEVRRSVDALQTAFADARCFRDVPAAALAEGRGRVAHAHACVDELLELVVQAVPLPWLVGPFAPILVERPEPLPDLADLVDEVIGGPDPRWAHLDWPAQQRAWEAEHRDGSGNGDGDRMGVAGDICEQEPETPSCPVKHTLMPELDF
Target sequence (Q8WTS1 whole entry, looked up): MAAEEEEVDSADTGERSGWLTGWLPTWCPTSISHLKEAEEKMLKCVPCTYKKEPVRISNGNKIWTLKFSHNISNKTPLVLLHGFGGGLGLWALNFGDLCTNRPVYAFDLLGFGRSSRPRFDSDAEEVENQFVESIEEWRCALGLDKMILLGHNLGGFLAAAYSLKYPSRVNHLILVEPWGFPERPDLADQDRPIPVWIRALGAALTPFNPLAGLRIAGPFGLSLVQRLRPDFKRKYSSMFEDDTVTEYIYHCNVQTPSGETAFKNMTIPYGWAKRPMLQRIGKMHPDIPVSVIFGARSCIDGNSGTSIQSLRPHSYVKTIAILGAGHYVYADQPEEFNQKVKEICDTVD
NadD block: blocks S. aureus nicotinate mononucleotide adenylyltransferase. purified NadD enzyme, colorimetric absorbance read-out. inhibition, % at 20 µM. 360,000 tested, 0.78% active; in the data active means inhibition above about 26%
rCAG binder conf: r(CAG) RNA repeat binding, confirmation; TO-PRO-1 dye displacement fluorescence; shares compounds with rCAG binder; 4,300 tested, 70% active; inhibition, % at 3 µM;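 active means inhibition above a per-plate cutoff, the mean inhibition of sample wells plus 3 SD, cut at about 35% in these data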;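 further: loss of TO-PRO-1 fluorescence as compound displaces dye from 1x1 AA loop RNA; 0% = DMSO only wells and 100% = 100 µM mitoxantrone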
DNA CAG counter: disrupts DNA CAG TO-PRO-1 complex, flagging rCAG hits; shares compounds with rCAG binder; 4,300 tested, 94% active; inhibition, % at 3 µM; d(CAG) DNA oligo TO-PRO-1 dye displacement, fluorescence;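 active means inhibition above its plate's cutoff, the mean test-well inhibition plus 3 SD, cut at about 4.8% in these data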;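 further: 0% = DNA dye mix with DMSO and 100% = 100 µM mitoxantrone; hits displace the dye from DNA and so lower well fluorescence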
DNA CAG DR: counter-screen for rCAG binders: inhibitors of DNA CAG TO-PRO-1 complex | shares compounds with rCAG binder | DNA CAG/GTC duplex TO-PRO-1 dye displacement fluorescence | IC50, µM | 250 tested, 20% active; in the data active means IC50 below about 10 µM
An asterisk follows results filed as active; i = inactive; · = no result given. A selection: hits, their analogues and other compounds. The true share with any hit is near 2.6%.

SMILES | rCAG binder | core dimer inh | ABHD5-PLIN5 inh | NadD block | rCAG binder conf | DNA CAG counter | others
CC1(C(=O)Nc2ccc3c(c2)OCCO3)CSCC(=O)N1C1CC1 (configuration not stated) | 3 | · | 9 | · | · | ·
O=C(NN1C(=O)/C(=C/c2ccc(O)c([N+](=O)[O-])c2)SC1=S)c1ccccc1Cl | 39* | -14 | 3 | 1 | 15 | 5.5*
COc1cc(NC(=O)Nc2nnc([C@@H]3C[C@H](O)[C@@H](CO)O3)s2)cc(OC)c1OC | 4 | · | -1 | -1 | · | ·
Cc1cc(C)cc(NC(=S)N(Cc2cccc(Br)c2)CC2CCC(C(=O)O)CC2)c1 (configuration not stated) | 7 | 9 | 1 | 6 | · | ·
COCCCNC(=O)c1ccc(Cn2c(=O)c3ccccc3n(Cc3ccc(Br)cc3)c2=O)cc1 | 9 | · | · | · | · | ·
CCOC(=O)c1sc(-n2[nH]c(C)cc2=O)nc1C | 78* | -1 | 0 | 7 | 47* | 13*
O=c1c2cc([N+](=O)[O-])ccc2sn1-c1ccccc1 | 1 | · | -10 | 7 | · | ·
O=C(NC1CCCC1)c1cccc2c1C(=O)c1ccc(/C=C/c3ccccc3)cc1S2(=O)=O | 3 | · | 5 | 25 | · | ·
COC(=O)C1=C(C)N(Cc2ccccc2C(F)(F)F)C(=NCc2ccc(OC)cc2)NC1c1cccc(F)c1 (configuration not stated) | 5 | · | · | · | · | ·
CC(C)Cn1nc(NS(=O)(=O)c2cccc3nonc23)c2cc3ccccc3nc21 | 53* | -6 | 1 | 10 | 39* | 12*
CN(C)c1ncc(C2=C(Cl)C(=O)C(N3CCCC3)=C(Cl)C2=O)s1 | 65* | 84* | -2 | 25 | 55* | 24* | DNA CAG DR=i
COc1ccc(NC(=O)N(C)C[C@@H]2OCc3cnnn3CCCC(=O)N([C@@H](C)CO)C[C@@H]2C)cc1 | 4 | · | · | · | · | ·
O[C@H](COc1ccc(Cl)cc1)CN1CCC(C(O)(c2ccccc2)c2ccccc2)CC1 | 0 | · | · | · | · | ·
O=C(CC1CCCC1)N1CC[C@H]2[C@H](CCCN2Cc2cc(F)cc(F)c2)C1 | -2 | · | · | · | · | ·
CCNc1nc2[nH]c(=O)c3c(c2s1)OC(N)=C(C#N)C3c1ccc(C)cc1 (configuration not stated) | 53* | 4 | -24 | 11 | 27 | 14*
COc1cccc(CN2c3ccc(Br)cc3C(=O)CS2(=O)=O)c1 | 52* | · | 4 | 9 | 39* | 16*
COC(=O)[C@]12C[C@H](CC(=O)NCc3ccccc3)C(=O)N(Cc3ccco3)C1=C[C@H](C(C)C)O[C@@H]2C1CC1 | 3 | · | · | · | · | ·
CN(c1ccc(Cl)cc1)S(=O)(=O)c1nnc(NC(=O)c2ccco2)s1 | 39* | 2 | -5 | 4 | 27 | 7.4*
O=C(O)/C=C/c1ccc(S(=O)(=O)Nc2ccc(OCc3ccccc3)cc2)cc1 | 52* | -4 | -3 | -9 | 30 | 6.8*
CCOC(=O)c1oc2cc(O)ccc2c(=O)c1-c1ccccc1OC | 2 | 1 | -8 | -2 | · | ·
Cc1ccc2nc(NC(=O)c3ccc(NS(=O)(=O)c4cccs4)cc3)sc2c1 | 43* | 15 | 2 | -3 | 61* | 23*
CC(C)C[C@@H]1NC(=O)[C@@H]2CSCCS(=O)(=O)N2C1=O | 0 | · | · | · | · | ·
COc1cccc([C@H]2NC(=O)C/C=C/[C@@H](C)[C@@H](c3cccc(OC)c3)NC(=O)C/C=C/[C@H]2C)c1 | 7 | · | · | · | · | ·
CC[C@H](C)[C@@H](N)C(=O)NC[C@H]1O[C@@H](n2cnc3c(=O)[nH]c(N)nc32)[C@H](O)[C@@H]1O | 1 | · | -9 | 3 | · | ·
O=C(Nc1ccc(Cl)cc1)Nc1nnc(-c2ccncc2)s1 | 16 | -6 | 1 | 19 | · | ·
SMILES | rCAG binder | core dimer inh | ABHD5-PLIN5 inh | NadD block | rCAG binder conf | DNA CAG counter | others
O=C(/C=C(\Nc1cccc(Cl)c1)c1ccccc1)c1ccccc1 | 2 | · | · | · | · | ·
Cc1ccc(-n2nc3c(c2NC(=O)c2c(-c4ccccc4Cl)noc2C)CSC3)cc1 | · | 0 | · | · | · | ·
O=C(NC(Nc1ncc(S(=O)(=O)c2ccc([N+](=O)[O-])cc2)s1)(C(F)(F)F)C(F)(F)F)c1ccc(Cl)cc1 | 46* | 11 | 1 | 3 | 52* | 14*
NC(c1csc(NC(=O)Nc2ccc(OC(F)(F)F)cc2)n1)C1CCCCC1 (configuration not stated) | 40* | · | -14 | 12 | 25 | 4
C=CCN1C(=O)[C@H](CC(=O)N2CCCCC2)[C@@]2(C(=O)OCC)CCCC=C12 | -1 | · | · | · | · | ·
O=C1C=CC(=O)N1Cc1ccncc1 | 9 | · | 0 | -2 | · | ·
C=CCn1c(SCC(=O)NC2CC2)nc2ccccc2c1=O | 3 | · | -3 | 0 | · | ·
COc1cccc(/C=C2\SC(=O)NC2=O)c1OCc1ccc(C(=O)O)cc1 | 28 | 6 | 8 | -1 | · | ·
Cc1ccc(OCc2nc3ccccc3n2C(C)C(=O)Nc2c(C)cccc2C)cc1 (configuration not stated) | 5 | · | 1 | · | · | ·
O=C(O)c1ccccc1NS(=O)(=O)c1ccc(NN=Cc2ccccc2F)c([N+](=O)[O-])c1 | 84* | · | 8 | 7 | 92* | 72*
O=C(O)c1ccccc1C(=O)Nc1ccccc1 | 0 | -2 | -8 | -3 | · | ·
O=c1cc(-c2ccc([N+](=O)[O-])cc2)nc2cc(-c3ccc(F)cc3)[nH]n12 | 35* | 2 | -4 | 12 | 50* | 15*
COC(=O)c1cc(-c2ccc(Oc3ccccc3)cc2)c(=O)n2c1CCC2 | 0 | · | · | · | · | ·
CC(C)c1ccc(C2c3[nH]c4ccccc4c3C[C@H]3C(=O)N(c4ccccc4C(=O)N4CCC[C@H]4C(=O)O)C(=O)N23)cc1 (some centres not stated) | 46* | 16 | -9 | 26 | 70* | 27* | DNA CAG DR=i
COc1cc(F)ccc1-c1csc(C(O)(c2ccccc2)C(F)(F)F)n1 (configuration not stated) | 2 | · | -10 | 0 | · | ·
CCOC(=O)c1sc(NC(=O)c2cc3n(n2)C(C(F)(F)F)CC(c2ccccc2)N3)c(C(=O)OCC)c1C (configuration not stated) | -2 | -4 | 9 | -3 | · | ·
CC(=O)Nc1ccc(S(=O)(=O)NNC(=O)c2cc3c4ccccc4n(C)c3s2)cc1 | 36* | 14 | -8 | 14 | 31 | 16*
Cc1cc(Br)cn2c(Cc3cccc(F)c3)c(-c3ccccc3)nc12 | 19 | · | -12 | 5 | · | ·
COc1cc(/C=C2/SC(=S)N(Cc3ccccc3)C2=O)ccc1OCC(=O)O | 72* | 37 | 0 | 22 | 86* | 55*
Nc1nonc1N/N=C/c1c(O)ccc2ccccc12 | 40* | -20 | 4 | -7 | 20 | 15*
O=C(O)CCC(=O)N1N=C(c2cccs2)CC1c1cn(-c2ccccc2)nc1-c1ccccc1 (configuration not stated) | 54* | 41 | 13 | 10 | 61* | 19*
O=C(CSCc1ccccc1)Nc1cccc(C(=O)Nc2ccccc2C(=O)O)c1 | 72* | 4 | -11 | -4 | 55* | 18*
